Experimental data collected from several papers.
Each line is one published result; the experiments were not run side by side.
FLT3: Receptor-type tyrosine-protein kinase FLT3 (FLT3, Homo sapiens, UniProt P36888)
FLT3 D835Y: Receptor-type tyrosine-protein kinase FLT3 (FLT3, Homo sapiens, UniProt P36888, D835Y)
FLT3 D835V: Receptor-type tyrosine-protein kinase FLT3 (FLT3, Homo sapiens, UniProt P36888, D835V)
FLT3 D835H: Receptor-type tyrosine-protein kinase FLT3 (FLT3, Homo sapiens, UniProt P36888, D835H)
FLT3 N841I: Receptor-type tyrosine-protein kinase FLT3 (FLT3, Homo sapiens, UniProt P36888, N841I)
FLT3 autoinhibited: Receptor-type tyrosine-protein kinase FLT3, autoinhibited (FLT3, Homo sapiens, UniProt P36888)
FLT3 F691L/ITD: Receptor-type tyrosine-protein kinase FLT3 (FLT3, Homo sapiens, UniProt P36888, F691L/ITD)
FLT3 R834Q: Receptor-type tyrosine-protein kinase FLT3 (FLT3, Homo sapiens, UniProt P36888, R834Q)

Structure (SMILES)	target	read-out	technique	tested at	remaining binding [%]
CCN1CCN(Cc2ccc(C(=O)Nc3ccc(C)c(Oc4ccc5c(c4)CC(=O)N5)c3)cc2C(F)(F)F)CC1	FLT3	binding	competition with immobilised ligand	1 µM	41
C[C@H]1CCN(c2nccc(-c3cnn4ncccc34)n2)C1	FLT3 D835Y	binding	–	1 µM	81
CN([C@@H]1CCc2c(CC(=O)O)c3cc(S(C)(=O)=O)ccc3n2C1)S(=O)(=O)c1ccc(F)cc1	FLT3 D835V	cell-free assay	competition with immobilised ligand	1 µM	99
c1cnn2ncc(-c3ccnc(N4CCC45COC5)n3)c2c1	Receptor-type tyrosine-protein kinase FLT3 (FLT3, Homo sapiens, UniProt P36888, K663Q)	binding	–	1 µM	100
Cc1cnc(Nc2ccc(C(=O)N3CCC(N4CCCC4)CC3)cc2)nc1-c1cc2ccccc2s1	FLT3 D835Y	binding	competition with immobilised ligand	1 µM	3.6
Cc1cnn2ncc(-c3ccnc(N(C)C)n3)c2c1	FLT3 D835H	binding	–	1 µM	100
CN1CCN(c2ccc(Nc3nccc(-c4cccc([N+](=O)[O-])c4)n3)cc2C(F)(F)F)CC1	FLT3 N841I	binding	–	10 µM	0.05
O=C(Nc1c[nH]nc1C(=O)NC1CCNCC1)c1cc(F)cc(F)c1	FLT3 D835V	binding	competition with immobilised ligand	1 µM	100
C[C@@H]1CN(c2cc(-c3nn(C)c4ccc(OC5(C)CC5)cc34)ncn2)C[C@H](C)O1	FLT3 autoinhibited	cell-free assay	competition with immobilised ligand	1 µM	77
F[C@@H]1CCN(c2nccc(-c3cnn4ncccc34)n2)C1	FLT3 N841I	binding	–	1 µM	100
O=C(NCCCN1CCOCC1)c1ccc(Nc2ncc(Cl)c(-c3ccc(Cl)s3)n2)cc1	FLT3 F691L/ITD	binding	competition with immobilised ligand	1 µM	5.1
CC1CCCN1c1nccc(-c2cnn3ncccc23)n1 (centres unmarked)	FLT3 R834Q	binding	–	1 µM	100
CCCCN(CCCC)C(=O)CN1C[C@@H](c2cc(OC)c3c(c2)OCO3)[C@H](C(=O)O)[C@H]1CC(C)(C)CCC	FLT3 D835Y	cell-free assay	competition with immobilised ligand	1 µM	75.2
O=C(NCCCN1CCOCC1)c1ccc(Nc2nccc(-c3cc4ccccc4s3)n2)cc1	FLT3	binding	competition with immobilised ligand	1 µM	61
C[C@H](c1ccnc(Nc2nc3ccc(-c4cc(N(C)C)ncn4)cc3[nH]2)c1)N1CCN(C(=O)CC(F)(F)F)CC1	FLT3 F691L/ITD	cell-free assay	competition with immobilised ligand	0.1 µM	42
CN(CCCC(F)(F)F)c1nccc(-c2cnn3ncccc23)n1	FLT3 R834Q	binding	–	1 µM	100
O=C1CCc2cc(Nc3cc(OC4CCOCC4)c([N+](=O)[O-])cc3Cl)ccc2N1	FLT3 D835H	cell-free assay	competition with immobilised ligand	1 µM	99
C[C@@H](c1ccc(-n2cnc3c(N)ncnc32)cc1)N1CCc2nn(C)c(Cc3ccccc3)c2C1=O	FLT3 D835V	binding	competition with immobilised ligand	0.1 µM	87
Cc1noc([C@H]2C[C@@H](c3ccc(C(F)(F)F)cc3)CN(C(=O)N3CCS(=O)(=O)C3)C2)n1	FLT3 D835H	cell-free assay	competition with immobilised ligand	1 µM	100
CNC(=O)[C@@H]1CC[C@@H](n2c(-c3ccc4cnccc4c3)nc3ccc(C(=O)NCc4cccc(C(N)=O)c4)cc32)C1	FLT3 D835V	binding	competition with immobilised ligand	1 µM	94
CC(=O)N1CCC(c2ccc(C(=O)NC(=N)N)cc2C(F)(F)F)CC1	FLT3	cell-free assay	competition with immobilised ligand	1 µM	100
N[C@H]1CCN(c2nccc(-c3cnn4ncccc34)n2)C1	FLT3 autoinhibited	binding	–	1 µM	99
O=C(c1ccc(Nc2ncc(Cl)c(-c3cc4ccccc4s3)n2)cc1)N1CCC(N2CCCC2)CC1	FLT3 N841I	binding	competition with immobilised ligand	1 µM	0
